Results as given in ChEMBL document CHEMBL4382230, “Structure-activity relationships, biological evaluation and structural studies of novel pyrrolonaphthoxazepines as antitumor agents” (Eur J Med Chem, 2019).
Values after ≈ are worked out from the molar mass of the structure shown. Active and inactive are the calls of the source. The rule behind the calls is not given here.

Tests used:
[1] = test system: NIH3T3; assay: Cytotoxicity against mouse NIH/3T3 cells after 48 hrs by MTT assay; type: cell-based; settings: NIH3T3, 48 h
Summary of the method: (§1)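 Cells seeded at 12,000 to 17,000 per well depending on line, incubated overnight, then given serial dilutions of ligand for 48 h. MTT at 2.5 mg/mL added for 4 h at 37 °C, formazan solubilized overnight (10% SDS, 45% dimethylformamide, pH 5.5), absorbance read at 595/690 nm. IC50 from log-dose response curves; mean ± SE of three independent assays.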

[2] = test system: HCC827; assay: Cytotoxicity against human HCC827 cells assessed as reduction in cell survival at 0.1 to 10 uM after 18 hrs by MTT assay; type: functional, cell-based
Summary of the method: (§2)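 Seeded at 2,500 cells/well in medium with 10% serum. After adhesion, exposed to 0.1, 1 and 10 μM in medium with 5% serum for 18 h. Medium then replaced with fresh medium containing 1.2 mM MTT for 4 h; formazan dissolved in DMSO, absorbance at 540 nm. Results given as % of basal response.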

[3] = Solubility of compound in pH 7.4 aqueous solution after 12 hrs by HPLC analysis; type: physicochemical
Summary of the method: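 Water solubility at pH 7.4 measured by HPLC analysis.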

[4] = test system: Ca9-22; assay: Cytotoxicity against human Ca9-22 cells after 48 hrs by MTT assay; type: functional, cell-based; settings: Ca9-22, 48 h
[5] = test system: HL-60; assay: Induction of autophagy in human HL60 cells assessed as […] in LC3B-2 levels at 10 uM after 16 hrs in presence of lysosomal inhibitor chloroquine by immunoblot analysis; type: functional, cell-based
Summary of the method: (§3)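 HL-60 in serum-supplemented RPMI 1640, or starved in Earle's Balanced Salts for 15 min beforehand, then treated with 10 μM compound with or without 40 μM chloroquine for 1 h 45 min or 16 h. LC3B-II measured by immunoblot, densitometry normalized to actin, three independent experiments, Student's T-test.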

[6] = test system: PC-9; assay: Cytotoxicity against human PC9 cells assessed as reduction in cell survival at 0.1 to 10 uM after 18 hrs by MTT assay; type: functional, cell-based; summary of the method: as §2
[7] = test system: PC-9; assay: Induction of apoptosis in human PC9 cells assessed as increase in p21 expression at 10 uM after 18 hrs by Western blot analysis; type: functional, cell-based
Summary of the method: (§4)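 PC9 and HCC827 maintained in DMEM with 10% FBS, then exposed to 10 μM compound for 18 h in 5% serum. Caspase 3 activation and cell cycle proteins examined by western blot.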

[8] = test system: NCI-H929; assay: Induction of apoptosis in human NCI-H929 cells at 500 nM after 48 hrs by Annexin V/propidium iodide staining-based flow cytometric analysis relative to control; type: functional
Summary of the method: (§5)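 Seeding density: NCI-H929 and Ca9.22 at 30×10^4 cells/mL, SCC4 at 15×10^4 cells/mL. Cells exposed 48 h to compound (500 nM; 50 μM in SCC4 for one compound) or vehicle (1% EtOH v/v). Annexin V/PI staining, flow cytometry, 10,000 cells gated on vehicle-treated cells. Three independent experiments, mean ± S.E.M, T-test.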

[9] = test system: SCC-4; assay: Cytotoxicity against human SCC4 cells after 48 hrs by MTT assay; type: functional, cell-based; settings: SCC-4, 48 h
Summary of the method: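 Cells (NCI-H929 in RPMI-1640 GlutaMAX; SCC4 in DMEM GlutaMAX; 10% FBS, 37 °C, 5% CO2) treated with increasing concentrations for 48 h. IC50 is the mean of three independent experiments.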

[10] = test system: HL-60; assay: Induction of autophagy in serum starved human HL60 cells assessed as increase in LC3B-2 levels at 10 uM after 105 mins by immunoblot analysis; type: functional, cell-based; summary of the method: as §3
[11] = test system: SCC-4; assay: Induction of apoptosis in human SCC4 cells at 500 nM after 48 hrs by Annexin V/propidium iodide staining-based flow cytometric analysis relative to control; type: functional; summary of the method: as §5
[12] = test system: HL-60; assay: Induction of autophagy in serum starved human HL60 cells assessed as increase in LC3B-2 levels at 10 uM after 105 mins in presence of lysosomal inhibitor chloroquine by immunoblot analysis; type: functional, cell-based; summary of the method: as §3
[13] = test system: A549; assay: Cytotoxicity against human A549 cells assessed as reduction in cell survival at 0.1 to 10 uM after 18 hrs by MTT assay; type: functional, cell-based; summary of the method: as §2
[14] = Solubility of compound in pH 3 aqueous solution after 12 hrs by HPLC analysis; type: physicochemical
[15] = test system: HCC827; assay: Induction of apoptosis in human HCC827 cells assessed as increase in caspase-3 expression at 10 uM after 18 hrs by Western blot analysis; type: functional, cell-based; summary of the method: as §4
[16] = Cytotoxicity against human A2780AD cells after 48 hrs by MTT assay; type: functional, cell-based; summary of the method: as §1
[17] = test system: Ca9-22; assay: Cytotoxicity against human Ca9-22 cells after 72 hrs by MTT assay; type: functional, cell-based; settings: Ca9-22, 72 h
[18] = test system: B16-F1; assay: Cytotoxicity against mouse B16-F1 cells assessed as reduction in cell survival at 0.1 to 10 uM after 18 hrs by MTT assay; type: functional, cell-based; summary of the method: as §2
[19] = test system: NIH3T3; assay: Cytotoxicity against mouse NIH/3T3 cells harboring MDR G185 after 48 hrs by MTT assay; type: functional, cell-based; settings: NIH3T3, 48 h; summary of the method: as §1
[20] = test system: PC-9; assay: Induction of apoptosis in human PC9 cells assessed as increase in caspase-3 expression at 10 uM after 18 hrs by Western blot analysis; type: functional, cell-based; summary of the method: as §4
[21] = test system: HCC827; assay: Induction of apoptosis in human HCC827 cells assessed as reduction in cyclin D1 expression at 10 uM after 18 hrs by Western blot analysis; type: functional, cell-based; summary of the method: as §4
[22] = test system: Ca9-22; assay: Induction of apoptosis in human Ca9-22 cells at 500 nM after 48 hrs by Annexin V/propidium iodide staining-based flow cytometric analysis relative to control; type: functional, cell-based; summary of the method: as §5
[23] = test system: HL-60; assay: Cytotoxicity against human HL60 cells assessed as reduction in cell viability after 72 hrs by alamar blue assay; type: functional, cell-based; settings: HL-60, 72 h
Summary of the method: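 HL-60 at 300,000 cells/ml treated in triplicate with compound or vehicle (0.1% v/v DMSO) for 72 h. Cells then incubated in 10% (v/v) AlamarBlue and fluorescence read at excitation 544 nm, emission 590 nm. IC50 is the mean of at least three separate determinations.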

[24] = target: T1, Tubulin (Homo sapiens) (UniProt P68371+Q9H4B7+P0DPH7+P68366+Q13509+Q71U36+P04350+Q3ZCM7+P07437+P68363+Q9BQE3+Q6PEY2+Q13885+Q9BVA1+Q9BUF5); assay: Displacement of podophyllotoxin from tubulin (unknown origin) by ultracentrifugation method; type: protein-complex assay
[25] = target: T1, Tubulin (Homo sapiens); assay: Binding affinity to tubulin (unknown origin) by analytical ultracentrifugation
[26] = target: T1, Tubulin (Homo sapiens); assay: Inhibition of tubulin (unknown origin) polymerization at 27.5 uM measured over 70 mins by turbidity method; type: protein-complex assay
Summary of the method: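 Tubulin at 25 µM in GAB buffer (10 mM sodium phosphate, 30% glycerol, 1 mM EGTA, 6 mM MgCl2, 1 mM GTP, pH 6.7) with 27.5 µM compound or DMSO vehicle. Turbidity is read at 355 nm for 70 min at 37 °C. Data are normalized to the initial stable absorbance plateau to correct for compound absorbance.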

CC(=O)OC1=C(c2cccc3ncccc23)Oc2cc3ccccc3cc2-n2cccc21
IC50 [1]: 42 nM
Activity [2]: Active
solubility at 12 h [3]: 458 µM (≈ 192 µg/mL)
IC50 [4]: 13400 nM
Activity [5]: Active
Activity [6]: Active
Activity [7]: Active
Activity [8]: >40%
IC50 [9]: 222 nM
Activity [10]: Active
Activity [11]: >40%
Activity [12]: Active
Activity [13]: Active
solubility at 12 h [14]: 210 µM (≈ 88 µg/mL)
Activity [15]: Active
IC50 [16]: 92 nM
IC50 [17]: 4500 nM
Activity [18]: Active
IC50 [19]: 84 nM
Activity [20]: Active
Activity [21]: Active
Activity [22]: inactive
IC50 [23]: 294 nM
inhibition [24]: Active
Kb [25]: 7 ×10⁷ /M
inhibition [26]: Active
